In ChEMBL document CHEMBL3751842, “Novel triazolothiadiazines act as potent anticancer agents in liver cancer cells through Akt and ASK-1 proteins” (Bioorg Med Chem, 2016):
Calls of active or inactive are those of the source. The calls are words filed in the database; no cut-off is given here.

Legend:
[1] = target: T1, Mitogen-activated protein kinase kinase kinase 5 (Homo sapiens) (UniProt Q99683); test: Activation of ASK1 in human HuH7 cells assessed as SAPK/JNK phosphorylation after 24 to 48 hrs by Western blot analysis; assay type: cell-based; settings: Huh-7
T1 sequence (whole entry): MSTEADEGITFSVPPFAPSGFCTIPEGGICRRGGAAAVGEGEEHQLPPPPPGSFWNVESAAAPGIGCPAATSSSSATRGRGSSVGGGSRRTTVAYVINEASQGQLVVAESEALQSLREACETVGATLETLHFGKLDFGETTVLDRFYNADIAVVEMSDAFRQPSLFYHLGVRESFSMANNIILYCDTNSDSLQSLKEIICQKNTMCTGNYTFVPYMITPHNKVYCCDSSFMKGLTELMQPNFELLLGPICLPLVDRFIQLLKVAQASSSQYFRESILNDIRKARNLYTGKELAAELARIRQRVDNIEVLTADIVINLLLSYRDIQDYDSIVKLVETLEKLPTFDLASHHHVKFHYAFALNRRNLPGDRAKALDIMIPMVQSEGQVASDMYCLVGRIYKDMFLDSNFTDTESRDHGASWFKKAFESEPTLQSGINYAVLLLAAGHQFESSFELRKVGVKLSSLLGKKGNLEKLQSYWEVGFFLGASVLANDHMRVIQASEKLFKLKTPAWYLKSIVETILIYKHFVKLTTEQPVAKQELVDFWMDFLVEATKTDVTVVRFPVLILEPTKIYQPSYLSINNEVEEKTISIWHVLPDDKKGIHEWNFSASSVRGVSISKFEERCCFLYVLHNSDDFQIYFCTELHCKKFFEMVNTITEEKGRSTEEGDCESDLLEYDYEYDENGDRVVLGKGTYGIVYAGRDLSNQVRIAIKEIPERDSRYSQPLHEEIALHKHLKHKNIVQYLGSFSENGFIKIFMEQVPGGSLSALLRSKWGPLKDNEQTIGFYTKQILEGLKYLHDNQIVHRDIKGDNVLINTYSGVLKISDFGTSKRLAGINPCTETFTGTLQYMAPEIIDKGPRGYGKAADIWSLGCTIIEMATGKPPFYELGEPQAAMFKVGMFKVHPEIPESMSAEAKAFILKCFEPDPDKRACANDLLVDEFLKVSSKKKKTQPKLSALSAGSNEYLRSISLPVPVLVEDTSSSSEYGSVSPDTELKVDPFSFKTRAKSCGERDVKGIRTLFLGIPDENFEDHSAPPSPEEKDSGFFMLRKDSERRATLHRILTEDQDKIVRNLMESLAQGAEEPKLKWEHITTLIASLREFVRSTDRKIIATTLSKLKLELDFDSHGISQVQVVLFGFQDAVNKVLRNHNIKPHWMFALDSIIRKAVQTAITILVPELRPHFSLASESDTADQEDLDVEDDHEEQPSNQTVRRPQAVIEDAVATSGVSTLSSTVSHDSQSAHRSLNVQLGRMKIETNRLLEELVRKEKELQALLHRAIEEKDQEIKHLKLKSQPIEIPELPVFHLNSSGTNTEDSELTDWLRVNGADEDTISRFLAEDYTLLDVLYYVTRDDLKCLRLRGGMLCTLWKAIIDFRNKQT
How it was run: (§1)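 Cells were exposed to compound or DMSO control for 24 or 48 h. Lysates were loaded at […] protein per lane and immunoblotted with antibodies diluted 1:100 to 1:500 in 5% BSA-TBS-T. Targets were p-Akt (Ser473), Akt, p-GSK3-α/β (Ser21/9), GSK3-α/β, SAPK/JNK, p-SAPK/JNK (Thr183/Tyr185), PARP, p-β-catenin, β-catenin, cyclin D1, p-ASK1 (S83) and p-ASK1 (S966). Actin served as the loading control.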

[2] = target: T1, Mitogen-activated protein kinase kinase kinase 5 (Homo sapiens); test: Activation of ASK1 in human Mahlavu cells assessed as SAPK/JNK phosphorylation after 24 to 48 hrs by Western blot analysis; assay type: cell-based; how it was run: as §1
[3] = target: T1, Mitogen-activated protein kinase kinase kinase 5 (Homo sapiens); test: Activation of ASK1 in human Mahlavu cells assessed as Ser966 phosphorylation after 24 to 48 hrs by Western blot analysis; assay type: cell-based; how it was run: as §1
[4] = target: T1, Mitogen-activated protein kinase kinase kinase 5 (Homo sapiens); test: Activation of ASK1 in human HuH7 cells assessed as Ser83 phosphorylation after 24 to 48 hrs by Western blot analysis; assay type: cell-based; settings: Huh-7; how it was run: as §1
Mahlavu [5] = test: Induction of apoptosis in human Mahlavu cells assessed as decrease in cyclin D1 level after 24 to 48 hrs by Western blot analysis; assay type: functional, cell-based; how it was run: as §1
[6] = target: RAC-alpha serine/threonine-protein kinase (Homo sapiens) (UniProt P31749); test: Inhibition of Akt phosphorylation in human Mahlavu cells after 24 to 48 hrs by Western blot analysis; assay type: cell-based; how it was run: as §1
[7] = target: RAC-alpha serine/threonine-protein kinase (Homo sapiens) (UniProt P31749); test: Inhibition of Akt phosphorylation in human HuH7 cells after 24 to 48 hrs by Western blot analysis; assay type: cell-based; settings: Huh-7; how it was run: as §1
Mahlavu [8] = test: Induction of oxidative stress in human Mahlavu cells assessed as ROS accumulation at 10 uM after 48 hrs by DCFH-DA staining based fluorescence microscopy; assay type: functional, cell-based
How it was run: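 Cells in 6-well dishes were treated with 10 µM compound or DMSO for 48 h. They were washed in PBS and stained for 15 min at 37°C in the dark with DCFH-DA solution (1 mM DCFH-DA, 10 mM glucose, 10 mM HEPES in PBS). After three PBS washes, cells were viewed by fluorescence microscopy. Selenium-deficient serum-free medium culture served as the positive control.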

Huh-7 [9] = test: Induction of cell cycle arrest in human HuH7 cells assessed as accumulation at subG1 phase at 10 uM after 24 to 48 hrs by propidium iodide staining based FACS analysis; assay type: functional
How it was run: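 Huh7 cells were seeded at 300,000 per 100-mm dish. After 24 h they were treated with 10 µM compound or DMSO for 24 h and 48 h. Cells were trypsinized, fixed in ice-cold 70% ethanol and stored at −20 °C. They were then stained with propidium iodide and cell-cycle distribution, including SubG1, was read by flow cytometry.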

Huh-7 [10] = test: Induction of apoptosis in human HuH7 cells assessed as PARP cleavage after 24 to 48 hrs by Western blot analysis; assay type: functional, cell-based; how it was run: as §1
[11] = Cytotoxicity against human HuH7 cells assessed as growth inhibition after 72 hrs by sulforhodamine B assay; assay type: functional, cell-based, Huh-7; settings: Homo sapiens, Huh-7, 72 h; read-out: IC50
How it was run: (§2)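 Cells were grown at 37°C, 5% CO2 in DMEM with 10% FBS. They were seeded at 1000–3000 cells/well, grown 24 h, then exposed to compound at 2.5–40 µM for 72 h. Cells were fixed in 10% TCA for 1 h at 4°C, stained with 0.4% SRB in 1% acetic acid for 10 min, and the dye solubilized in 10 mM Tris. Absorbance was read at 515 nm; runs were in triplicate; IC50 was calculated, with fits of R2 0.8–1 accepted.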

MCF7 = test: Cytotoxicity against human MCF7 cells assessed as growth inhibition after 72 hrs by sulforhodamine B assay; assay type: functional, cell-based; settings: Homo sapiens, MCF7, 72 h; read-out: IC50; how it was run: as §2
[12] = Cytotoxicity against human HCT116 cells assessed as growth inhibition after 72 hrs by sulforhodamine B assay; assay type: functional, cell-based, HCT-116; settings: Homo sapiens, HCT-116, 72 h; read-out: IC50; how it was run: as §2
[13] = Cytotoxicity against human SNU475 cells assessed as growth inhibition after 72 hrs by sulforhodamine B assay; assay type: functional, cell-based, SNU-475; settings: Homo sapiens, SNU-475, 72 h; read-out: IC50; how it was run: as §2

Sequence of RAC-alpha serine/threonine-protein kinase (Homo sapiens) (P31749 whole entry): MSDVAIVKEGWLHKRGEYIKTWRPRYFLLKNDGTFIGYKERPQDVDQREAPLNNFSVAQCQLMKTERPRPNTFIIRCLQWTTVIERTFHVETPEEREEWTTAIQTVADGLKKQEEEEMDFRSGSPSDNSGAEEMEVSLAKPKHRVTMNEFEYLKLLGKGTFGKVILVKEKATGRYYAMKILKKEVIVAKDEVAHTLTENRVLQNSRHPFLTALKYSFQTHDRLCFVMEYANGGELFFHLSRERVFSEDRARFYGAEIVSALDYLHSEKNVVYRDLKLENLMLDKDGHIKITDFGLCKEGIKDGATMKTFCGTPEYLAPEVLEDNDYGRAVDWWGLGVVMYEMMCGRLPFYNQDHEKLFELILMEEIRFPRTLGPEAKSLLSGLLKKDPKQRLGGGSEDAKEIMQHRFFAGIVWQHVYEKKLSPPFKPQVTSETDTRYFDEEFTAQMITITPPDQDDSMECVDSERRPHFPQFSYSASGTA

SMILES | Activity [1] | Activity [2] | Activity [3] | Activity [4] | Activity (Mahlavu [5]) | inhibition [6] | inhibition [7] | Activity (Mahlavu [8]) | Activity (Huh-7 [9]) | Activity (Huh-7 [10]) | IC50 [11] | IC50 (MCF7) | IC50 [12] | IC50 [13]
Cc1ccc(C2=Nn3c(nnc3C(C)c3ccc(CC(C)C)cc3)SC2)cc1 (stereo not drawn) | Active | Active | Active | Active | Active | Active | Active | Active | Active | Active | 5 µM | 6.3 µM | 4 µM | 8.7 µM
COc1ccc(C2=Nn3c(nnc3C(C)c3ccc(CC(C)C)cc3)SC2)cc1 (stereo not drawn) | Active | Active | Active | Active | Active | Active | Active | Active | Active | Active | 3.7 µM | 5.2 µM | 4.2 µM | 8.5 µM
